From ChEMBL document CHEMBL1142278, “Efficient inhibition of iron superoxide dismutase and of Trypanosoma cruzi growth by benzo[g]phthalazine derivatives functionalized with one or two imidazole rings” (J Med Chem, 2008) come the findings set out here.

Each structure is given as a SMILES string. Some results are limits rather than exact numbers.

A short description of data set [1]: Toxicity in african green monkey Vero cells after 72 hrs. Format: cell-based. Conditions: African green monkey (Chlorocebus sabaeus). The method in brief: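 Vero cells were cultured with compound for 72 h. The cytotoxic IC50 was derived by linear regression from Kc values at 2.5, 25 and 125 µM. Results are the average of three separate determinations.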
The subject of data set [2] is Trypanosoma cruzi. The data set can be described thus: Antiparasitic activity against Trypanosoma cruzi epimastigotes after 72 hrs. Format: functional, organism-based. The method in brief: (§1)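 Epimastigotes were cultured with compound at 2.5, 25 and 125 µM, and growth inhibition was read at 24, 48 or 72 h. IC50 was calculated by linear regression from Kc values at those concentrations. Results are the average of three separate determinations.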

Data set [3] has as its target Superoxide dismutase [Cu-Zn] (Homo sapiens) (UniProt P00441). The data set is described as follows: inhibition of CuZn-SOD in human erythrocytes at 25 uM. Format: cell-based.
Data set [4] has the same target. The data set can be described thus: inhibition of CuZn-SOD in human erythrocytes at 2.5 uM. Format: cell-based.
Data set [5] shares this target. The data set is described as follows: inhibition of CuZn-SOD in human erythrocytes at 125 uM. Format: cell-based.
Data set [6] concerns Trypanosoma cruzi. The data set is described as follows: Antiparasitic activity against Trypanosoma cruzi epimastigotes after 48 hrs. The class given is functional, organism-based. An outline of the steps: as §1
Data set [7] deals with Trypanosoma cruzi. The data set can be described thus: Inhibition of Iron superoxide dismutase in Trypanosoma cruzi epimastigotes at 25 uM.
The subject of data set [8] is Trypanosoma cruzi. The data set can be described thus: Inhibition of Iron superoxide dismutase in Trypanosoma cruzi epimastigotes at 2.5 uM.
In data set [9] the test system is Trypanosoma cruzi. The data set is described as follows: Antiparasitic activity against Trypanosoma cruzi epimastigotes after 24 hrs. The class given is functional, organism-based. An outline of the steps: as §1
Data set [10] deals with Trypanosoma cruzi. The data set can be described thus: Inhibition of Iron superoxide dismutase in Trypanosoma cruzi epimastigotes at 125 uM.
The subject of data set [11] is Trypanosoma cruzi. The data set can be described thus: Antiparasitic activity against Trypanosoma cruzi in Vero cells assessed as reduction of infection rate at 10 uM relative to control. Format: functional. Set-up: scale not given: the % may be the effect or the level left. The method in brief:
(§2)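 Vero cells (1 × 10^5) were grown for 2 days, then infected with 1 × 10^6 T. cruzi metacyclic forms, adding compound (10 µM) at the same time. Cultures were followed over days 1–8. Read-outs were % infected cells, mean amastigotes per infected cell, and trypomastigotes in the medium, each compared with an untreated control. Values are means of three separate experiments.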

The subject of data set [12] is Trypanosoma cruzi. The data set can be described thus: Antiparasitic activity against Trypanosoma cruzi in Vero cells assessed as reduction of trypomastigotes at 10 uM on day 8 relative to control. Format: functional. Set-up: scale not given: the % may be the effect or the level left. An outline of the steps:
as §2

In data set [13] the test system is Trypanosoma cruzi. The data set can be described thus: Antiparasitic activity against Trypanosoma cruzi in Vero cells assessed as reduction of amastigotes at 10 uM on day 8 relative to control. The class given is functional. Set-up: scale not given: the % may be the effect or the level left. The method in brief:
as §2

Sequence of Superoxide dismutase [Cu-Zn] (Homo sapiens) (P00441 whole entry): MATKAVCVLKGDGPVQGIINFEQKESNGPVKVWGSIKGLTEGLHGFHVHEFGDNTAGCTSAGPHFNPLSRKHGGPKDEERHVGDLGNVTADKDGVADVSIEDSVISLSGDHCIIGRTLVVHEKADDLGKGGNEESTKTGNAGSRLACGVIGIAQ

The term IC50 denotes the point on the concentration scale where inhibition reaches its midpoint. As to `c1ccc2cc3c(NCCc4cnc[nH]4)nnc(NCCc4cnc[nH]4)c3cc2c1`, half-maximal inhibition in data set [1] (IC50 at 72 h) required 88.7 µM.

One may read the inhibition as the relative decrease from the control value, in per cent. Regarding `c1ccc2cc3c(NCCc4c[nH]cn4)nnc(NCCc4c[nH]cn4)c3cc2c1`, the IC50 in the data set with Trypanosoma cruzi [2] came out at 14.2 µM; in the data set on Trypanosoma cruzi [6], 35.1 µM; in the data set with Trypanosoma cruzi [9], 61.1 µM. In addition, the inhibition in data set [3] amounted to 5%; in data set [4], 0%; in [5], 6%; in the data set on Trypanosoma cruzi [7], 53%; with Trypanosoma cruzi [8], 46%; in the data set with Trypanosoma cruzi [10], 86%. In the data set on Trypanosoma cruzi [11], the Activity is greater than 50%.

On to `Clc1nnc(NCCc2c[nH]cn2)c2cc3ccccc3cc12`, for which the results for the IC50 with Trypanosoma cruzi [2], with Trypanosoma cruzi [6] and in the data set with Trypanosoma cruzi [9] were less than 0.3 µM, 34.6 µM and 108 µM, respectively. For the same compound, the inhibition in data set [3] was determined as 0%; in [4] it was 0%; in [5], 11%; in the data set on Trypanosoma cruzi [7], 91%; in the data set on Trypanosoma cruzi [8], 50%; in the data set with Trypanosoma cruzi [10] it was 100%. In addition, the figures for the Activity in the data set on Trypanosoma cruzi [12], in the data set on Trypanosoma cruzi [13] and in the data set with Trypanosoma cruzi [11] were greater than 50%, 55% and 81%, respectively. This compound had an IC50 at 72 h in [1] of 213 µM.

For `Clc1nnc(NCCCn2ccnc2)c2cc3ccccc3cc12`, the IC50 with Trypanosoma cruzi [2] was 13.7 µM; in the data set on Trypanosoma cruzi [6] it was 46.9 µM; in the data set with Trypanosoma cruzi [9] it was 51 µM. In addition, the inhibition turned out to be 22% in data set [3]; 7% in data set [4]; 27% in [5]; 93% with Trypanosoma cruzi [7]; 80% in the data set on Trypanosoma cruzi [8]; 94% with Trypanosoma cruzi [10]. The same compound came in with an IC50 at 72 h in data set [1] of 146 µM. Moreover, the Activity with Trypanosoma cruzi [11] is recorded as 74%.

For the compound `O=C(Cn1ccnc1[N+](=O)[O-])NCc1ccccc1` [BENZNIDAZOLE], the IC50 with Trypanosoma cruzi [2] worked out at 15.8 µM.

With `c1ccc2cc3c(NCCCn4ccnc4)nnc(NCCCn4ccnc4)c3cc2c1`, the results for the IC50 with Trypanosoma cruzi [2], in the data set with Trypanosoma cruzi [6] and in the data set with Trypanosoma cruzi [9] were less than 0.2 µM, 34.8 µM and 53.4 µM, respectively. The inhibition in data set [3] turned out to be 12%; in data set [4], 2%; in data set [5], 18%; in the data set with Trypanosoma cruzi [7], 42%; with Trypanosoma cruzi [8] it was 32%; in the data set with Trypanosoma cruzi [10] it was 100%. In addition, the Activity with Trypanosoma cruzi [12] is greater than 50%; in the data set on Trypanosoma cruzi [13], 44%; in the data set with Trypanosoma cruzi [11] it was 84%. Also, the IC50 at 72 h in data set [1] was determined as 69.3 µM.
